These results are taken from ChEMBL document CHEMBL3232994, “Searching for new derivatives of neocryptolepine: synthesis, antiproliferative, antimicrobial and antifungal activities” (Eur J Med Chem, 2014).

The MIC is the lowest concentration found to suppress growth. As a reminder, the IC50 is the concentration at which inhibition is half-maximal.

The subject of assay [1] is Bacillus cereus. The assay can be described thus: Antibacterial activity against Bacillus cereus ATCC 11778 assessed as growth inhibition after 18 hrs by two-fold serial dilution method. The format is functional. The settings on record: ATCC 11778, 18 h. The method in brief: (§1)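 Twofold serial agar dilution on Mueller–Hinton II agar per CLSI. Final inoculum 10⁴ CFU/mL, except Enterococcus hirae ATCC 10541 at 10⁵ CFU/mL. MIC read after 18 h at 35 °C.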

Assay [2] deals with Enterococcus hirae. The assay can be described thus: Antibacterial activity against Enterococcus hirae ATCC 10541 assessed as growth inhibition after 18 hrs by two-fold serial dilution method. Format: functional. Particulars: ATCC 10541, 18 h. The method in brief: as §1
In assay [3] the test system is Micrococcus luteus. The assay can be described thus: Antibacterial activity against Micrococcus luteus ATCC 10240 assessed as growth inhibition after 18 hrs by two-fold serial dilution method. Format: functional. The settings on record: ATCC 10240, 18 h. In short, it runs like this: as §1
Assay [4] deals with Candida albicans. Description: Antifungal activity against Candida albicans ATCC 10231 assessed as growth inhibition after 18 hrs by two-fold serial dilution method. The format is functional. Particulars: ATCC 10231, 18 h. In short, it runs like this: (§2)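 MIC by twofold serial dilution on RPMI agar per CLSI. Final inoculum 10⁴ CFU/mL. Plates read after 18 h at 35 °C.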
Assay [5] has as its system Candida albicans. The assay can be described thus: Antifungal activity against Candida albicans SN250 assessed as growth inhibition after 18 hrs by two-fold serial dilution method. Format: functional. The settings on record: SN250, 18 h.
The subject of assay [6] is Candida parapsilosis. The assay can be described thus: Antifungal activity against Candida parapsilosis ATCC 22019 assessed as growth inhibition after 18 hrs by two-fold serial dilution method. The format is functional. The settings on record: Lodderomyces parapsilosis, ATCC 22019, 18 h.
For assay [7], the system named is Candida albicans. The assay can be described thus: Antifungal activity against Candida albicans ATCC 90028 assessed as growth inhibition after 18 hrs by two-fold serial dilution method. The format is functional. The settings on record: ATCC 90028, 18 h. The method in brief:
as §2

Assay [8] deals with Candida albicans. The assay can be described thus: Antifungal activity against Candida albicans SN250 assessed as inhibition of biofilm formation < MIC after 24 hrs by XTT reduction assay. Format: functional, organism-based. Background: Formazan colour is commonly taken as a measure of viable cells.
For assay [9], the system named is BALB/3T3. The assay can be described thus: Cytotoxicity against mouse BALB/3T3 cells assessed as growth inhibition after 72 hrs by SRB assay. The format is cell-based. Particulars: BALB/3T3, 72 h. In short, it runs like this: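 Mouse fibroblasts were kept in Dulbecco medium with 10% FBS, L-glutamine and pyruvate, and seeded at 10⁴/well 24 h before dosing. Agents were given at four tenfold final levels for 72 h. Cells were TCA-fixed (50%, 4 °C, 1 h) and stained with 0.4% SRB in 1% acetic acid. Triplicate wells, 3–5 repeats. IC50 versus untreated cells.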

The test system of assay [10] is A549. Description: Cytotoxicity against human A549 cells assessed as growth inhibition after 72 hrs by SRB assay. Particulars: A549, 72 h. The format is functional, cell-based. The method in brief:
(§3)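 Cells were seeded at 10⁴/well in RPMI 1640/Opti-MEM (1:1) with 5% FBS, plus 0.01 mg/mL insulin for MCF-7, 24 h before dosing. Agents in water/medium were given at four tenfold final levels for 72 h. Cells were fixed with cold 50% TCA (1 h, 4 °C), stained with 0.4% SRB, cell-free blank. Triplicate wells, 3–5 repeats. IC50 relative to untreated control.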
A general note: Sulforhodamine B stains cellular protein and so reports cell mass.

Assay [11] relates to MCF7. Description: Cytotoxicity against human MCF7 cells assessed as growth inhibition after 72 hrs by SRB assay. The format is functional, cell-based. Particulars: MCF7, 72 h. In short, it runs like this:
as §3

The subject of assay [12] is LoVo. Description: Cytotoxicity against human LoVo cells assessed as growth inhibition after 72 hrs by SRB assay. Format: functional, cell-based. In short, it runs like this:
as §3

Assay [13] has as its system KB. The assay can be described thus: Cytotoxicity against human KB cells assessed as growth inhibition after 72 hrs by SRB assay. Format: functional, cell-based. The method in brief:
as §3

For assay [14], the system named is Staphylococcus aureus. Description: Antibacterial activity against Staphylococcus aureus NCTC 4163 assessed as growth inhibition after 18 hrs by two-fold serial dilution method. Format: functional. The settings on record: NCTC 4163, 18 h. In short, it runs like this:
as §1

In assay [15] the test system is Staphylococcus aureus. The assay can be described thus: Antibacterial activity against Staphylococcus aureus ATCC 25923 assessed as growth inhibition after 18 hrs by two-fold serial dilution method. Format: functional. Particulars: ATCC 25923, 18 h. The method in brief:
as §1

The subject of assay [16] is Staphylococcus aureus. Description: Antibacterial activity against Staphylococcus aureus ATCC 6538 assessed as growth inhibition after 18 hrs by two-fold serial dilution method. Particulars: ATCC 6538, 18 h. The format is functional. In short, it runs like this: as §1
For assay [17], the system named is Staphylococcus aureus. The assay can be described thus: Antibacterial activity against Staphylococcus aureus ATCC 29213 assessed as growth inhibition after 18 hrs by two-fold serial dilution method. The format is functional. Particulars: ATCC 29213, 18 h. In short, it runs like this: as §1
Assay [18] has as its system Staphylococcus epidermidis. The assay can be described thus: Antibacterial activity against Staphylococcus epidermidis ATCC 12228 assessed as growth inhibition after 18 hrs by two-fold serial dilution method. The settings on record: ATCC 12228, 18 h. The format is functional. In short, it runs like this: as §1
Assay [19] deals with Bacillus spizizenii. Description: Antibacterial activity against Bacillus subtilis ATCC 6633 assessed as growth inhibition after 18 hrs by two-fold serial dilution method. The format is functional. The settings on record: ATCC 6633, 18 h. The method in brief: as §1
For assay [20], the system named is Micrococcus luteus. The assay can be described thus: Antibacterial activity against Micrococcus luteus ATCC 9341 assessed as growth inhibition after 18 hrs by two-fold serial dilution method. The settings on record: ATCC 9341, 18 h.

Calls of active or inactive are those of the source. The rule behind the calls is not given here.

With `Cc1c2c3ccccc3nc-2n(C)c2ccc(NC(=O)CN)cc12.Cl`, the MIC in assay [1] was 50 µg/mL; in assay [2], 100 µg/mL; in assay [3], 12.5 µg/mL; in assay [4] it was 100 µg/mL; in [5] it was 15.6 µg/mL; in [6], 100 µg/mL. Further, the MIC in assay [7] amounted to 100 µg/mL; in assay [14], 12.5 µg/mL; in assay [15], 12.5 µg/mL; in assay [16], 12.5 µg/mL; in [17], 12.5 µg/mL; in [18], 12.5 µg/mL. Moreover, the MIC in [19] came to 12.5 µg/mL; in assay [20] it was 6.25 µg/mL. Moreover, the inhibition entry in assay [8] was “Active”. The IC50 in assay [9] is 420 nM; in assay [10] it was 80 nM; in assay [11], 460 nM; in [12], 60 nM; in [13], 420 nM.
